From ChEMBL document CHEMBL1129796, “(E)-3-[6-[[(2,6-dichlorophenyl)thio]methyl]-3-(2-phenylethoxy)-2- pyridinyl]-2-propenoic acid: a high-affinity leukotriene B4 receptor antagonist with oral antiinflammatory activity” (J Med Chem, 1996)

What was measured:
Mus musculus [1] = assay: Effect on Arachidonic Acid-Induced Mouse Ear Inflammation expressed as percent inhibition of MPO at 500 ug/ear of topical administration
Mus musculus [2] = assay: Effect on Arachidonic Acid-Induced Mouse Ear Inflammation expressed as percent inhibition of MPO at 50 mg/kg of oral administration; assay type: functional
In short: (§1)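 Balb/c mice (20 g; N=6-10 vehicle, typically 5-6 per drug group) dosed intragastrically with compound in distilled water. Thirty minutes later, 1.0 mg arachidonic acid in 20 µL cold acetone applied to left ear. Ear thickness measured 1 h later. Left ears then harvested and MPO activity read spectrophotometrically (Bradley method). ED50 from multiple dose–response studies (4–5 doses) by linear regression.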

Mus musculus [3] = assay: Dose required to inhibit 50% of arachidonic acid-induced inflammation after topical administration obtained from dose-response curves; assay type: functional
Mus musculus [4] = assay: Dose required to inhibit 50% of arachidonic acid-induced inflammation after oral administration obtained from dose-response curves; assay type: functional
In short: as §1

[5] = target: Leukotriene B4 receptor 1 (Homo sapiens, UniProt Q15722); assay: Inhibition of [3H]LTB4 binding to human neutrophils
Leukotriene B4 receptor 1, sequence (Q15722 whole entry): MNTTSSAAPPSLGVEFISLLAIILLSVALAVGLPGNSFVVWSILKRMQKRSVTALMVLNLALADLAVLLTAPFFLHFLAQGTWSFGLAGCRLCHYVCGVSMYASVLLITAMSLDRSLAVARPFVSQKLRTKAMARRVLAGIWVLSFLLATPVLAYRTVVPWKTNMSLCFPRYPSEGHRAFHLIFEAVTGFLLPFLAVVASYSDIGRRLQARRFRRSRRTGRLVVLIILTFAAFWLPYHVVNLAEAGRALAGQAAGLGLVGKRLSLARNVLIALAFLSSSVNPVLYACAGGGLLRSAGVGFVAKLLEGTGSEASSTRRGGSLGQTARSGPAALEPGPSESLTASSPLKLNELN
In short: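 Intact human PMNs (10^6; >90% neutrophils, >95% viable) incubated with 0.2 nM [3H]LTB4 for 20 min at 0 °C in Hanks balanced salt solution with 0.1% ovalbumin. Compound tested at 0.1 nM–10 µM; nonspecific binding defined with 1 µM unlabeled LTB4. Bound ligand separated by filtration and counted by scintillation. Duplicate curves of 5–8 concentrations, at least two assays.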

Mus musculus [6] = assay: Effect on Arachidonic Acid-Induced Mouse Ear Inflammation expressed as percent inhibition of MPO at 25 mg/kg of oral administration; assay type: functional
In short: as §1

Mus musculus [7] = assay: Effect on Arachidonic Acid-Induced Mouse Ear Inflammation expressed as percent inhibition of MPO at 1000 ug/ear of topical administration; assay type: functional
[8] = target: Cysteinyl leukotriene receptor 1 (Homo sapiens, UniProt Q9Y271); assay: Inhibitory concentration LTB4 with [3H]LTD4 in LTD4 receptor binding assay
Cysteinyl leukotriene receptor 1, sequence (Q9Y271 whole entry, looked up): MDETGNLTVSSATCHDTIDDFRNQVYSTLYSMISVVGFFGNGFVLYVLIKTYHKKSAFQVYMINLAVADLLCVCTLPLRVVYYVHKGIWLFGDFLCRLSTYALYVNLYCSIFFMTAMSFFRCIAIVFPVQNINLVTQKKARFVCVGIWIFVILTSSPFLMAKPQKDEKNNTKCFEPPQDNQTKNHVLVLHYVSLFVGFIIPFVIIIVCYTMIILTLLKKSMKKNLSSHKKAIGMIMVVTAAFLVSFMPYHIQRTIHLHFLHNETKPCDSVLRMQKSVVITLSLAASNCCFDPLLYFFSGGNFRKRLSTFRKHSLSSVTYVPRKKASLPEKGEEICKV

Homo sapiens = species: Homo sapiens; assay: Concentration required to block LTB4 induced degranulation in human PMNs; assay type: functional
In short: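 Washed human PMNs (10^6, isolated by Ficoll-Hypaque, dextran sedimentation, hypotonic lysis) in 1 mL Earls balanced salt solution with 20 mM HEPES, 0.1% ovalbumin. Preincubated 10 min with 5 µg/mL cytochalasin B, then compound or vehicle 5 min at 37 °C, then 100 nM LTB4 for 3 min. Supernatant MPO measured kinetically at 460 nm (o-dianisidine/H2O2, pH 6.0). Four curves of 5–7 concentrations; mean IC50 ± SEM.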

Mus musculus [9] = assay: Effect on Arachidonic Acid-Induced Mouse Ear Inflammation expressed as percent inhibition of MPO at 50 ug/ear of topical administration; assay type: functional
[10] = target: T1, Polyunsaturated fatty acid 5-lipoxygenase (Rattus norvegicus, UniProt P12527); assay: Concentration required to inhibit RBL-1 supernatant 5-lipoxygenase
T1 sequence (P12527 whole entry): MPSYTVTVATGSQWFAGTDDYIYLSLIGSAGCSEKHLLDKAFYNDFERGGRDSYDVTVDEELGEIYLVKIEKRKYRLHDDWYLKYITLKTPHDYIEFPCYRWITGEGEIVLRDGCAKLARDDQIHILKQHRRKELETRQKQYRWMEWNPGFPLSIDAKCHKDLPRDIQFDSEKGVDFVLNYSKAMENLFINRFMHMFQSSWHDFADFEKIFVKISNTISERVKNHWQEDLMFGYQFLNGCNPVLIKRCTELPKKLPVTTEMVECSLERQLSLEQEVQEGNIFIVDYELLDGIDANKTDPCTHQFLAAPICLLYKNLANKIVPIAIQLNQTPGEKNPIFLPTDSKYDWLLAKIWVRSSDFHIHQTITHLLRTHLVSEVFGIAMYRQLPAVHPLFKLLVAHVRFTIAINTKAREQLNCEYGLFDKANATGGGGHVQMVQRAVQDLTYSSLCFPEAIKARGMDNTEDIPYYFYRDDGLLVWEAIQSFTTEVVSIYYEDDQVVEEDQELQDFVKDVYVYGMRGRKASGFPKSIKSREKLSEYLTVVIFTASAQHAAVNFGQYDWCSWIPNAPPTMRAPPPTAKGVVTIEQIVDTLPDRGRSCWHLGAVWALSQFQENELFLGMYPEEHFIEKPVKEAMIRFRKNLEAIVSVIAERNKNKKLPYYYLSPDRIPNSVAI

Row | Ki [5] | Structure (SMILES) | inhibition in vivo at 50 mg/kg (Mus musculus [2]) | ED50 (Mus musculus [3]) | ED50 (Mus musculus [4]) | also measured
1 |  | COc1ccc(CCCCCCCCOc2ccc(C[S+]([O-])c3cccc(N)c3)nc2/C=C/C(=O)O)cc1 (stereo not drawn) | 0% | 350 ug ear-1 |  | Inhibition (Mus musculus [1]): 55%
2 | 1.5 nM | O=C(O)/C=C/c1nc(CSc2c(Cl)cccc2Cl)ccc1OCCc1ccc(F)cc1 |  |  | 14.1 mg/kg | inhibition in vivo at 25 mg/kg (Mus musculus [6]): 75%
3 | 2.8 nM | COc1ccc(CCCCOc2ccc(CSc3ccccc3)nc2/C=C/C(=O)O)cc1 | 26% |  |  | Inhibition (Mus musculus [7]): 49%
4 | 1.4 nM | O=C(O)/C=C/c1nc(CSc2c(Cl)cccc2Cl)ccc1OCCCc1ccccc1 |  |  |  | 
5 | 12 nM | O=C(O)/C=C/c1nc(CSc2c(Cl)cccc2Cl)ccc1OCc1ccc(F)cc1 |  |  |  | 
6 | 1.3 nM | O=C(O)/C=C/c1nc(CSc2c(Cl)cccc2Cl)ccc1OCCc1ccc(Cl)cc1 |  |  |  | 
7 | 1.2 nM | COc1ccc(CCOc2ccc(CSc3c(Cl)cccc3Cl)nc2/C=C/C(=O)O)cc1 |  |  |  | 
8 | 1.5 nM | COc1ccc(CCCCOc2ccc(CSc3c(Cl)cccc3Cl)nc2/C=C/C(=O)O)cc1 | 54% |  | 57.6 mg/kg | Inhibition (Mus musculus [7]): 82%
9 |  | COc1ccc(CCCCCCCCOc2ccc(CSCc3cccc(C(=O)O)c3)nc2/C=C/C(=O)O)cc1 | 0% | 390 ug ear-1 |  | Inhibition (Mus musculus [1]): 69%
10 | 0.78 nM | O=C(O)/C=C/c1nc(CSc2c(Cl)cccc2Cl)ccc1OCCc1ccccc1 [TICOLUBANT] |  | 8 ug ear-1 | 14.8 mg/kg | IC50 [8]: 16800 nM; IC50 (Homo sapiens): 53 nM; inhibition in vivo at 25 mg/kg (Mus musculus [6]): 70%; Inhibition (Mus musculus [9]): 83%; IC50 [10]: 8200 nM
